Screening data deposited in PubChem BioAssay by The Scripps Research Institute Molecular Screening Center.
OXTR potentiator = potentiates the human oxytocin receptor response. CHO-OTR cells, Fluo-8 calcium fluorescence, potentiator mode; 0% = oxytocin EC15, 100% = EC100. activation, % at 3 µM. actives 0.061% (n = 320,000);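 active = activation above that plate's cutoff, the mean activation of tested compounds plus 3 SD, cut at about 6.6% in these data, passing the limit was not always enough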;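 also: 100% uses oxytocin at 75 nM as the full agonist control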
Target sequence (P30559 whole entry, looked up): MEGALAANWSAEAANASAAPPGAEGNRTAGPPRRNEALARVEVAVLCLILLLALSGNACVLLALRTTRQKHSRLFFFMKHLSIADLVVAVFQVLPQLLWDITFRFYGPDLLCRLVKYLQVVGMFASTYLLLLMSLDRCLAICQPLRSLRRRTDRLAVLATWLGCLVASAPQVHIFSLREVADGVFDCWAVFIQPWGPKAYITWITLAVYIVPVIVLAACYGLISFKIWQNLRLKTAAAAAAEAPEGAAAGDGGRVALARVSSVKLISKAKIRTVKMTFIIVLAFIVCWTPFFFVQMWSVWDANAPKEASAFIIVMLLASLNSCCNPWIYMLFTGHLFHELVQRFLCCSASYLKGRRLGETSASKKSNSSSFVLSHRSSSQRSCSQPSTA
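System: human OTR in CHO cells / Also added: sub-maximal oxytocin, roughly EC15 / Control set: EC15 oxytocin low, 75 nM oxytocin high / Schedule: 6 min compound pre-incubation at room temperature, 100 s kinetic read / Compound: single-point 3.0 µM / Replication: singlicate / Technique: Fluo-8 calcium dye fluorescence / Read-out basis: % activation of max/min ratio relative to oxytocin controls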
TAAR1 antagonist = human TAAR1 antagonism; Q96RJ0; CHO RD-HGA16 TAAR1, Fluo-8 calcium fluorescence, antagonist; inhibition, % at 3 µM; actives 1.5% (n = 360,000); AID 624466;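 active = inhibition above a per-plate cutoff, the mean inhibition of test compounds on that plate plus 3 SD, cut at about 49% in these data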;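 also: 0% = DMSO plus EC80 beta-PEA response and 100% = DMSO alone without agonist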
Target sequence (Q96RJ0 whole entry, looked up): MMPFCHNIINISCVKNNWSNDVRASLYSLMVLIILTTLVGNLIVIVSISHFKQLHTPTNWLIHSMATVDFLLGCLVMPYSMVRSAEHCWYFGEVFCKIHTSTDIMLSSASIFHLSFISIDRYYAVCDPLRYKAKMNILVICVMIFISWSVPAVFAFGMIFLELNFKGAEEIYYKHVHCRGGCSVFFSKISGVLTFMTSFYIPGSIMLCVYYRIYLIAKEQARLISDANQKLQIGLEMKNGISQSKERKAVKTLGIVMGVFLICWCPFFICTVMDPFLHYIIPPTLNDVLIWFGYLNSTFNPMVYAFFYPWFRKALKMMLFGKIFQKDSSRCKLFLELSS
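System: CHO RD-HGA16 cells bearing hTAAR1. Reagent: EC80 β-phenethylamine stimulus. Schedule: seeding 17-24 h prior, 75-min 37 °C, 30-min RT dye loading. Signal: Fluo-8 intracellular calcium dye fluorescence, real-time kinetic reads. Read-out: % inhibition from peak post-agonist over basal fluorescence ratio. Benchmarks: vehicle wells and EC80 agonist wells. Replicates: n of 1.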
V1R ag counter = V1a receptor agonism, counter-screen for OXTR agonists | P37288 | AID 2797 | actives 0.25% (n = 320,000) | CHO-V1R cells, Fluo-8 calcium fluorescence, agonist mode; 0% DMSO, 100% 3 nM vasopressin | activation, % at 3 µM;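 active = activation above the mean activation of all tested compounds plus 3 SD, per screening run, cut at about 20% in these data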;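 also: signal is peak over basal fluorescence ratio across a 100 second FLIPR read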
OXTR ag = agonists of human oxytocin receptor; P30559; CHO-OTR cells, Fluo-8 calcium fluorescence; normalized: DMSO 0%, oxytocin 100%; activation, % at 3 µM; actives 0.32% (n = 320,000); AID 2435;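 active = activation above the mean of all tested compounds plus 3 SD, cutoff set per screening run, cut at about 20% in these data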;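 also: peak over basal fluorescence ratio from a 100 s FLIPR kinetic read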
TAAR1 ag = agonists of human TAAR1. Q96RJ0. CHO RD-HGA16 TAAR1, Fluo-8 calcium fluorescence; vehicle wells 0%, saturating PEA agonist 100%. activation, % at 3 µM. actives 0.99% (n = 360,000). AID 624467;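 active = activation above the mean activation of all test compounds in the run plus 3 SD, cut at about 38% in these data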
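Test system: RD-HGA16 (CHO) cells co-expressing Gα16 and hTAAR1 / Benchmarks: DMSO vehicle as 0%, PEA at EC100 as 100% / Repeats: no replicates (n 1) / Measure: % activation from peak over basal fluorescence ratio, DMSO-to-PEA scaled / Timing: 17-24 h plating, Fluo-8 75 min 37 °C, 30 min RT / Technique: kinetic Fluo-8 calcium fluorescence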
OXTR agonist cf = human OXTR agonism, confirmation | AID 434963 | activation, % at 3 µM | CHO-OTR cells, Fluo-8 calcium fluorescence, agonist | actives 20% (n = 390) | shares compounds with OXTR ag;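 active = mean activation above about 20% derived from the earlier single-dose screen, limit read from the data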;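 also: peak over minimum fluorescence ratio per well during a 100 second FLIPR read; 0% = DMSO alone and 100% = oxytocin high control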
V1R ag counter 3x = activates V1a receptor in oxytocin agonist counter-screen; shares compounds with OXTR ag; CHO-V1R cells, Fluo-8 calcium fluorescence; activation, % at 3 µM; actives 10% (n = 390);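 active = mean activation over triplicate exceeds the hit threshold set in the earlier primary screen, cut at about 20% in these data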;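 also: peak over basal fluorescence ratio within a 100 second read; 0% = DMSO alone and 100% = 3 nM vasopressin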
nonsel antag count = nonselective antagonist in TAAR1 antagonist counter-screen | shares compounds with TAAR1 antagonist | counterscreen cell line, calcium fluorescence, antagonist mode | inhibition, % at 3 µM | actives 77% (n = 2,400); in the data active = inhibition above about 22%;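 also: CHO-Ga16 host cells stimulated with ATP at an EC80 level; 0% = agonist EC80 plus vehicle and 100% = vehicle without agonist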
TAAR1 antag conf = human TAAR1 antagonism, confirmed | inhibition, % at 3 µM | actives 40% (n = 2,400) | TAAR1-expressing cells, fluorescence antagonist read-out | AID 651785 | shares compounds with TAAR1 antagonist; in the data active = inhibition above about 49%;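 also: CHO-Ga16 host cells challenged with agonist PEA near its EC80; 0% = agonist at EC80 plus vehicle and 100% = vehicle with no agonist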
Ga16 ag counter-1 = nonselective Ga16 agonism, counter-screen; shares compounds with TAAR1 antagonist; Ga16-expressing cells, calcium fluorescence, agonist counterscreen; activation, % at 3 µM; actives 18% (n = 2,400); in the data active = activation above about 12%;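 also: 0% = vehicle wells and 100% = saturating stimulus response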
TAAR1 ag counter = counter-screen for human TAAR1 antagonists: TAAR1 agonists; shares compounds with TAAR1 antagonist; hTAAR1 cell line, fluorescence activation, agonist mode; activation, % at 3 µM; actives 2% (n = 2,400); AID 651955; in the data active = activation above about 37%;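 also: CHO cells stably expressing TAAR1 with calcium dye readout; 0% = DMSO vehicle and 100% = full agonist response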
TAAR1 ag confirm = human TAAR1 agonism, confirmed; CHO RD-HGA16 TAAR1, Fluo-8 calcium fluorescence; scaled: DMSO 0%, maximal phenethylamine 100%; actives 82% (n = 2,400); shares compounds with TAAR1 ag; activation, % at 3 µM;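 active = activation above a cutoff set at the run's mean compound activation plus 3 SD, cut at about 39% in these data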
Ga16 ag counter-2 = counter-screen for TAAR1 agonists: nonselective agonists in parental cells; activation, % at 3 µM; CHO-Ga16 parental, Fluo-8 calcium fluorescence; normalized to maximal ATP response, DMSO zero; shares compounds with TAAR1 ag; actives 50% (n = 2,400);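 active = activation above the run cutoff, the mean activation over all tested wells plus 3 SD, cut at about 12% in these data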;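 also: 0% = DMSO wells and 100% = maximal ATP response on the peak over basal ratio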
TAAR1 desens = counter-screen for human TAAR1 agonists: agonists that desensitize TAAR1. actives 46% (n = 2,400). shares compounds with TAAR1 ag. AID 651951. inhibition, % at 3 µM. CHO RD-HGA16 hTAAR1, Fluo-8 calcium, beta-PEA response inhibition;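 active = inhibition above the run cutoff, the mean inhibition of all test compounds plus 3 SD, cut at about 49% in these data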;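 also: beta-PEA stimulus applied at its EC80; loss of beta-PEA calcium signal after compound pretreatment read as receptor desensitization; 0% = DMSO with beta-PEA at EC80 and 100% = DMSO alone without agonist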
Ga16 nonsel ant = nonselective Ga16 antagonism, counter-screen; shares compounds with TAAR1 ag; CHO-Ga16 ATP-induced calcium, Fluo-8 fluorescence; inhibition, % at 3 µM; actives 39% (n = 2,400); AID 651952;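 active = inhibition above the plate's mean compound inhibition plus 3 SD, computed per plate, cut at about 22% in these data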;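 also: 0% = EC80 ATP with DMSO and 100% = DMSO wells without ATP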
Active calls of the source: *; ! = not confirmed by another sample. A selection: hits, their analogues and other compounds. The true share with any hit is near 2.3%.

Results for O=C(O)c1cccc(NC(=O)c2cn(-c3ccccc3)nc2-c2cc3ccccc3o2)c1 ?
OXTR potentiator: -16; TAAR1 antagonist: 64*; V1R ag counter: 10; OXTR ag: 20*; TAAR1 ag: 12; OXTR agonist cf: 7; V1R ag counter 3x: 6; nonsel antag count: 39*; TAAR1 antag conf: 42; Ga16 ag counter-1: 6; TAAR1 ag counter: 4

How did O=C(COC(=O)Cc1c[nH]c2ccccc12)Nc1ccccc1 do in these assays?
OXTR potentiator: -6; TAAR1 antagonist: 9; V1R ag counter: 1; OXTR ag: 2; TAAR1 ag: 3

How did CCOC(=O)C1CCN(C(=O)CCC(=O)NCCc2ccc(Cl)cc2)CC1 do in these assays?
OXTR potentiator: -4; TAAR1 antagonist: -2; V1R ag counter: 1; OXTR ag: -1; TAAR1 ag: 5

Results for COc1ccc(-c2cc(C(=O)Nc3ccc(C(N)=O)cc3)c3ccccc3n2)cc1 ?
OXTR potentiator: -6; TAAR1 antagonist: 45; V1R ag counter: 4; OXTR ag: 3; TAAR1 ag: 8

Results for NS(=O)(=O)c1ccc(CCNC(=O)C2CCCN(S(=O)(=O)c3cccnc3)C2)cc1 (stereo not drawn) ?
OXTR potentiator: -4; TAAR1 antagonist: -29; V1R ag counter: 0; OXTR ag: 1; TAAR1 ag: 1

What do the screens show for `CCOC(=O)Cn1c(=N)n(CCOc2ccc(OC)cc2)c2ccccc21`?
OXTR potentiator: -21; V1R ag counter: 1; OXTR ag: 39*; OXTR agonist cf: 0; V1R ag counter 3x: 0

How did O=c1[nH]c2cc3c(cc2cc1CN(CCc1ccccc1)C(=S)NCCCN1CCOCC1)OCCO3 do in these assays?
TAAR1 antagonist: -16; TAAR1 ag: 1

How did Cc1c(CN2CCN(c3ncc(Cc4ccccc4)cn3)CC2)c(=O)n(-c2ccccc2)n1C do in these assays?
TAAR1 antagonist: 0; TAAR1 ag: 7

What do the screens show for `CCOc1cc(S(=O)(=O)NCC2CCCO2)ccc1F` (stereo not drawn)?
OXTR potentiator: -4; TAAR1 antagonist: -2; V1R ag counter: 2; OXTR ag: 1; TAAR1 ag: 1

How did COC(=O)C1=C(C)N(Cc2ccccc2)C(=NCc2ccccc2)N[C@H]1c1cccc(F)c1 do in these assays?
OXTR potentiator: -10; TAAR1 antagonist: 22; V1R ag counter: 9; OXTR ag: 20*; TAAR1 ag: 15; OXTR agonist cf: 9; V1R ag counter 3x: 5

How did Cc1ccc(C(C)NC(=O)/C(C#N)=C\c2c(C)[nH]c3ccccc23)cc1 (stereo not drawn) do in these assays?
OXTR potentiator: -10; TAAR1 antagonist: 44; V1R ag counter: 18; OXTR ag: 27*; TAAR1 ag: 63*; OXTR agonist cf: 14; V1R ag counter 3x: 9; TAAR1 ag confirm: 59*; Ga16 ag counter-2: 33*; TAAR1 desens: 48; Ga16 nonsel ant: 39*

What do the screens show for `CCCOc1ccc(C(=O)N2CCCc3ccccc32)cc1`?
OXTR potentiator: -10; TAAR1 antagonist: -4; V1R ag counter: -1; OXTR ag: -2; TAAR1 ag: 3

Results for O=C(NCc1ccccc1)c1sc(=S)n2c1[nH]c(=O)c1ccccc12 ?
OXTR potentiator: -23; TAAR1 antagonist: 3; V1R ag counter: 13; OXTR ag: 21*; TAAR1 ag: 44*; OXTR agonist cf: 12; V1R ag counter 3x: 11

What do the screens show for `CCOc1ccc(NC(=O)CNC(=O)c2nn(-c3ccc(OC)c(OC)c3)c(=O)c3ccccc23)cc1`?
OXTR potentiator: -11; TAAR1 antagonist: 46; V1R ag counter: 4; OXTR ag: 3; TAAR1 ag: 21

How did C1CCC(C(CC2CCCCN2)C2CCCCC2)CC1 (stereo not drawn) do in these assays?
OXTR potentiator: -4; TAAR1 antagonist: 32; V1R ag counter: 10; OXTR ag: 21*!; TAAR1 ag: 40*; OXTR agonist cf: 5; V1R ag counter 3x: 3; TAAR1 ag confirm: 58*; Ga16 ag counter-2: 35*; TAAR1 desens: 24; Ga16 nonsel ant: 21*

Results for O=C(Nc1nc(-c2nc3ccccc3s2)cs1)c1ccc(S(=O)(=O)N2CCOCC2)cc1 ?
OXTR potentiator: -15; TAAR1 antagonist: 69*; V1R ag counter: 16; OXTR ag: 21*; TAAR1 ag: 33; OXTR agonist cf: 6; V1R ag counter 3x: 8; nonsel antag count: 52*; TAAR1 antag conf: 70*; Ga16 ag counter-1: 22*; TAAR1 ag counter: 25

What do the screens show for `Cn1c(=O)c(C(=O)NNC(=O)c2ccccc2F)c(O)c2ccccc21`?
OXTR potentiator: -11; TAAR1 antagonist: 6; V1R ag counter: 6; OXTR ag: 20*; TAAR1 ag: 48*; OXTR agonist cf: 12; V1R ag counter 3x: 10; TAAR1 ag confirm: 60*; Ga16 ag counter-2: 43*; TAAR1 desens: 12; Ga16 nonsel ant: 22*

What do the screens show for `COc1ccc(NC(=O)[C@@H](NC(=O)N2C[C@H]3C[C@@H](C2)c2cccc(=O)n2C3)C(C)C)cc1OC`?
OXTR potentiator: 0; TAAR1 antagonist: -6; V1R ag counter: 0; OXTR ag: 2; TAAR1 ag: 1
